Assay results reported in ChEMBL document CHEMBL2040742, “Predicting and improving the membrane permeability of peptidic small molecules” (J Med Chem, 2012).

Legend:
Assay type in all cases: ADME, cell-based, Canis lupus familiaris
Details in all cases: dog
MDCK [1] = assay: Apparent permeability from apical to basal side of MDCK cells expressing MDR1 at 2 uM by LC-MS/MS analysis
In short: (§1)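 MDR1-MDCK monolayers grown on PET inserts (seeded 2 × 10⁵ cells/cm², 4-6 days to confluence). Compound diluted from 10 mM stock into HBSS pH 7.4 to 2 μM, dosed apically or basolaterally. Analyte quantified by LC-MS/MS as analyte/IS peak area ratio. Papp from 0.084 cm² monolayer area and initial donor concentration. Triplicate, reported as means.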

MDCK [2] = assay: Apparent permeability from basal to apical side of MDCK cells expressing MDR1 at 2 uM by LC-MS/MS analysis; in short: as §1
MDCK [3] = assay: Efflux ratio of apparent permeability from basal to apical side to apical to basal side of MDCK cells expressing MDR1 at 2 uM by LC-MS/MS analysis

Row | SMILES | Papp (MDCK [1]) [×10⁻⁶ cm/s] | Papp (MDCK [2]) [×10⁻⁶ cm/s] | Ratio (MDCK [3])
1 | NC(=O)[C@H](Cc1ccccc1)NC(=O)OCc1ccccc1 | 24.6 | 21.1 | 0.86
2 | NC(=O)[C@H](Cc1ccncc1)NC(=O)OCc1ccccc1 | 4.31 | 13.4 | 3.1
3 | N#CCNC(=O)[C@H](Cc1c[nH]cn1)NC(=O)OCc1ccccc1 | 0.51 | 2.94 | 5.8
